From paper PMC5407101 (Pharmacognosy Magazine, 2017)
Blank lines part the entries; values can stand above or below the molecule they belong to.

Key:
Format in all cases: in vitro ADME
[1] = system: UDP-glucuronosyltransferases (UGTs) in rat liver microsomes; test: Kinetic analysis for 4-MU glucuronidation in RLM
How it was run: (§1)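 Microsomes from livers or kidneys of untreated male Sprague-Dawley rats. Protein was 0.1 mg mL–1 (RLM) or 0.125 mg mL–1 (RKM), pre-treated on ice for 5 min with Triton X-100 (0.1 μL mg–1 RLM; 0.2 μL mg–1 RKM), in Tris-HCl pH 7.4 with MgCl2. 4-MU ranged 0-10 mM. After 5 min at 37°C, UDPGA started the 15-min reaction, stopped with TCA. 4-MUG was measured by C18 HPLC-UV at 316 nm. Km and Vmax came from a Michaelis-Menten fit.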

[2] = system: UDP-glucuronosyltransferases (UGTs) in rat kidneys microsomes; test: Kinetic analysis for 4-MU glucuronidation in RKM
How it was run: as §1

[3] = system: UDP-glucuronosyltransferases (UGTs) in rat liver microsomes; test: Inhibition of 4-MU glucuronidation assay in RLM; conditions: for fold more potent inhibition of 4-MU glucuronidation with RLM than with RKM: ratio of IC50 RKM/RLM
[4] = system: UDP-glucuronosyltransferases (UGTs) in rat liver microsomes; test: Kinetic analysis for p-NP glucuronidation in RLM
How it was run: (§2)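 RLM or RKM (5 mg mL–1) was pre-treated on ice for 5 min with Triton X-100 (0.25 v/v % RLM; 0.125 v/v % RKM). Incubation was in Tris-HCl pH 7.4 with MgCl2, at seven p-NP levels (0-3,000 µM), started with UDPGA, 37°C for 30 min. The reaction was stopped with TCA and alkalinised with NaOH, and read at 405 nm. Glucuronidated p-NP was taken as blank minus unreacted, per protein and time. Km and Vmax came from a Michaelis-Menten fit.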

[5] = system: UDP-glucuronosyltransferases (UGTs) in rat kidneys microsomes; test: Kinetic analysis for p-NP glucuronidation in RKM
How it was run: as §2

[6] = read-out: Km of p-NP glucuronidation, Michaelis-Menten

Km ([1]; read-out: Km of 4-MU glucuronidation, Michaelis-Menten, no inhibitor): 104 ± 20 µM
Km ([2]; read-out: Km of 4-MU glucuronidation, Michaelis-Menten): 101 ± 6 µM
SMILES: Cc1cc(=O)oc2cc(O)ccc12 [4-MU, 4-methylumbelliferone]
Vmax of 4-MU glucuronidation ([1]; Michaelis-Menten, no inhibitor): 27.87 ± 1.08 nmol min^–1 mg^–1
Vmax of 4-MU glucuronidation ([2]; Michaelis-Menten): 12.01 ± 0.12 nmol min^–1 mg^–1

fold higher IC50 in comparison with vanillin, 4-MU UGT inhibition ([3]; RLM): 120 fold
fold more potent inhibition of 4-MU glucuronidation with RLM than with RKM [3]: 1.2 fold
SMILES: COc1cc(C=O)cc(OC)c1O [Syringaldehyde]

fold more potent inhibition of 4-MU glucuronidation with RLM than with RKM [3]: 2.6 fold
SMILES: COc1cc(C=O)ccc1O [Vanillin]

Km [4, 6]: 860 ± 86.8 µM
Km [5, 6]: 857 ± 68.3 µM
SMILES: O=[N+]([O-])c1ccc(O)cc1 [p-NP, p-nitrophenol]
Vmax of p-NP glucuronidation ([4]; Michaelis-Menten): 43.04 ± 1.64 nmol min^–1 mg^–1
Vmax of p-NP glucuronidation ([5]; Michaelis-Menten): 9.320 ± 1.11 nmol min^–1 mg^–1
